Non-standard residues stand in square brackets, D forms with d. Residues, ends and D or L forms follow the SMILES beside them. Ac5c = NC1(C(=O)O)CCCC1; GABA = NCCCC(=O)O
Legend:
Format in all cases: functional
[1] = species on record: Mus musculus; experiment: Compound was tested for the immunomodulatory activity in vitro expressed as stimulation index by lymphocyte transformation test at 0.01 ug/mL
Procedure, shortened: (§1)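 Normal Swiss mouse splenocytes, RBCs lysed with 0.83% NH4Cl in 10 mM Tris pH 7.2, held at 5x10⁶ cells/ml in RPMI with 10% FCS. Cells cultured 72 h at 37°C in CO₂ with PHA-P mitogen and peptide (10, 1, 0.1, 0.01 µg/ml), then [³H]thymidine pulse and 18 h further incubation. Read as DPM ratio to untreated wells; triplicate runs, ±SD.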

[2] = species on record: Mus musculus; experiment: Compound was tested for the immunomodulatory activity in vitro expressed as stimulation index by mixed lymphocyte reaction at 1 ug/mL
[3] = species on record: Mus musculus; experiment: Compound was tested for the immunomodulatory activity in vitro expressed as stimulation index by lymphocyte transformation test at 0.1 ug/mL; procedure, shortened: as §1
[4] = species on record: Mus musculus; experiment: Compound was tested for the immunomodulatory activity in vitro expressed as stimulation index by lymphocyte transformation test at 1 ug/mL; procedure, shortened: as §1
[5] = species on record: Mus musculus; experiment: Compound was tested for the immunomodulatory activity in vitro expressed as stimulation index by lymphocyte transformation test at 10 ug/mL; procedure, shortened: as §1
[6] = species on record: Mus musculus; experiment: Compound was tested for the immunomodulatory activity in vitro expressed as stimulation index by mixed lymphocyte reaction (MLR) at 10 ug/mL
[7] = species on record: Mus musculus; experiment: Compound was tested for the immunomodulatory activity in vitro expressed as stimulation index by mixed lymphocyte reaction at 0.1 ug/mL
[8] = species on record: Mus musculus; experiment: Compound was tested for the immunomodulatory activity in vitro expressed as stimulation index by mixed lymphocyte reaction at 10 ug/mL
[9] = species on record: Mus musculus; experiment: Compound was tested for the immunomodulatory activity in vitro expressed as stimulation index by mixed lymphocyte reaction 1 ug/mL

| SMILES | Stimulation index [1] | Stimulation index [2] | Stimulation index [3] | Stimulation index [4] | Stimulation index [5] | Stimulation index [6] | Stimulation index [7] | Stimulation index [8] | Stimulation index [9] |
| --- | --- | --- | --- | --- | --- | --- | --- | --- | --- |
| CC[C@H](C)[C@H](NC(=O)CCCNC(=O)[C@@H](N)C(C)C)C(=O)N1CCC[C@H]1C(=O)N[C@@H](Cc1ccc(O)cc1)C(=O)O (H-V[GABA]IPY-OH) | 0.55 | 0.77 | 0.73 | 0.69 | 0.88 | 0.74 | 0.67 | – | – |
| CC[C@@H](C)[C@@H](NC(=O)[C@@H]1CCCN1C(=O)[C@H](CCC(=O)O)NC(=O)[C@H](C)N)C(=O)N1CCC[C@H]1C(=O)N[C@H](Cc1ccc(O)cc1)C(=O)O | 1.32 | 0.89 | 1.27 | 1.3 | 1.32 | – | 0.84 | 0.75 | – |
| CC[C@H](C)[C@H](NC(=O)CNC(=O)CNC(=O)[C@@H](N)C(C)C)C(=O)N1CCC[C@H]1C(=O)N[C@@H](Cc1ccc(O)cc1)C(=O)O (H-VGGIPY-OH) | 0.93 | 0.95 | 1.03 | 1.15 | 1.22 | – | 0.66 | 0.88 | – |
| CC[C@@H](C)[C@@H](NC(=O)[C@@H]1CCCN1C(=O)[C@@H](CCC(=O)O)NC(=O)[C@H](C)N)C(=O)N1CCC[C@H]1C(=O)N[C@H](Cc1ccc(O)cc1)C(=O)O | 1.17 | 0.82 | 1.57 | 1.4 | 1.22 | – | 0.74 | 0.72 | – |
| CC[C@@H](C)[C@@H](NC(=O)[C@@H]1CCCN1C(=O)[C@H](CCC(=O)O)NC(=O)[C@@H](N)C(C)C)C(=O)N1CCC[C@H]1C(=O)N[C@H](Cc1ccc(O)cc1)C(=O)O | 0.82 | – | 1.08 | 1.22 | 1.18 | – | 0.93 | 0.77 | 0.75 |
| CC[C@H](C)[C@H](NC(=O)[C@@H]1CCCN1C(=O)[C@H](CCC(=O)O)NC(=O)[C@@H](N)C(C)C)C(=O)N1CCC[C@H]1C(=O)N[C@@H](Cc1ccc(O)cc1)C(=O)O | 1.27 | 0.9 | 1.43 | 1.5 | 1.45 | – | 1 | 0.9 | – |
| CC[C@H](C)[C@H](NC(=O)C1(NC(=O)[C@H](CCC(=O)O)NC(=O)[C@@H](N)C(C)C)CCCC1)C(=O)N1CCC[C@H]1C(=O)N[C@@H](Cc1ccc(O)cc1)C(=O)O (H-VE[Ac5c]IPY-OH) | 0.69 | 0.86 | 0.7 | 1.09 | 1.1 | – | 0.65 | 0.62 | – |
